Sampled rows, rich in hits. Any-hit rate of the full collection: about 6.9%.
Pyk2 oligo antag – antagonists of human Pyk2 oligomerization | 0.83% of 99,000 active | z-score (the deposit names both 25 µM and 10 µM) | Q293 cells, Pyk2 FERM NanoBiT luminescence; active compounds read low | AID 1347419 | Q14289;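 active = Z-score of -3 or lower, scaled per plate to the spread of control and sample wells; inactive = z-score above -3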;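 note: negative z-score means lost luminescence so less FERM oligomerization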
PostGolgi ctrl – growth of the yeast control strain, post-Golgi counter-screen. efflux-deficient yeast background strain, growth absorbance A615, 16 h. inhibition, % at 10 µM. 5% of 98,000 active. AID 738; in the data active = inhibition above about 30%
tolC growth inh – blocks growth of E. coli BW25113 tolC mutant; OD615; growth inhibition, % at 10 µM (by protocol); 2.2% of 65,000 active; AID 573;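 active = growth inhibition at or above a cutoff equal to the mean over every tested compound plus 3 SD, cut at about 60% in these data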;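 note: growth measured after 20 h incubation at 37 °C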
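Test system: E. coli BW25113 ΔtolC::kan bacteria | Medium: Kanamycin-containing LB broth (50 µg/mL) | Dosing: One dose of 10 µM final | Times: 20 h incubation with compound, 37 °C | Detection: Optical density read at 615 nm | Read-out basis: Percent growth inhibition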
FAK blocker – blocks human focal adhesion kinase activity | Q05397 | biochemical FAK kinase activity assay | inhibition, %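 (tested at 7 µM)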 | 0.84% of 97,000 active
PostGolgi yeast – growth inhibition of a yeast mutant, post-Golgi transport screen. post-Golgi transport phenotypic cell assay. inhibition, % at 10 µM. 0.9% of 98,000 active. AID 739; in the data active = inhibition above about 30%;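 note: yeast cells grown in 1536-well plates; yeast grown about 18 h at 30C before absorbance read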
Candida biofilm – kills Candida albicans biofilms; C. albicans biofilm + clotrimazole, Alamar Blue; inhibition, % at 6 µM; 0.14% of 85,000 active;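 active = inhibition above 20%; inactive = inhibition below 20%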;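 note: preformed 24 hr biofilms exposed to compound for 48 hr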
FAK inh confirm – FAK (human) inhibition confirmed. shares compounds with FAK blocker. FAK kinase biochemical inhibition assay. inhibition, % at 7 µM. 28% of 750 active. AID 794
Each line names hits and unclear results; the compound was inactive in the other large screens (follow-up assays come after a bar, where shown). Cut-off read from the data, not from the text of the source, unless noted: active = inhibition above about 19%; inactive = the rest.

CCN(CC)c1nc2nonc2nc1N(CC)CC	none
CCc1nc(Sc2nc(C)cc(C)n2)c2oc3ccccc3c2n1	FAK blocker 22 | FAK inh confirm inactive
O=C(Cn1c(=O)oc2cc(S(=O)(=O)N3CCCCCC3)ccc21)NC1CCCCCCC1	FAK blocker 22 (no result: Pyk2 oligo antag) | FAK inh confirm inactive
CCOC(=O)N1CCN(C(=O)c2oc3ccc(S(=O)(=O)N4CCCCC4)cc3c2C)CC1	none
CCOC(=O)c1c(NS(=O)(=O)c2ccc(Br)cc2)sc2c1CCC2	none (no result: PostGolgi ctrl, tolC growth inh, PostGolgi yeast)
CCOC(=O)N1CCC2(CC1)C(C#N)=C(N)Oc1n[nH]c(CSc3ccc(C)cc3)c12	FAK blocker 22 | FAK inh confirm inactive
CCOc1ccc(S(=O)(=O)N(CC(=O)N/N=C/c2ccc(-c3ccc([N+](=O)[O-])cc3)o2)c2ccccc2)cc1	FAK blocker 45 (no result: tolC growth inh, Candida biofilm) | FAK inh confirm 21
Brc1ccccc1-c1nnc(CSc2nnc3sc4ccccc4n23)o1	none (no result: FAK blocker)
COc1ccccc1NC(=O)Cn1nnc(-c2ccccc2NC(=O)c2ccco2)n1	FAK blocker 27 | FAK inh confirm inactive
C=C1c2cc(C)ccc2NC(=O)N1c1ccc(C)cc1	none (no result: tolC growth inh)
Cc1ccc2c(CC(=O)OCc3cc(=O)n4c(n3)sc3ccccc34)coc2c1	FAK blocker 22.6 (no result: tolC growth inh, Candida biofilm) | FAK inh confirm inactive
CCN1CCN(c2cc(C)c3cc(NC(=O)c4cncc(Br)c4)ccc3n2)CC1	FAK blocker 26.3 | FAK inh confirm inactive
C=CCNC(=O)C(C(=O)OCC)C1CCCCC1 (centres undefined)	none (no result: PostGolgi ctrl, tolC growth inh, PostGolgi yeast)
COc1ccc2sc3ccccc3c(=O)c2c1	FAK blocker 29 (no result: tolC growth inh, Candida biofilm) | FAK inh confirm inactive
COc1ccc(NC(=O)Cn2nnc(-c3ccccc3NC(=O)c3ccco3)n2)cc1	none
O=C1NN(c2ccc(F)c(Cl)c2)C(=O)/C1=C\c1cccc(OC(=O)c2cccs2)c1	none (no result: tolC growth inh)
CCN1CCc2nc(NC(=O)C(c3ccccc3)c3ccccc3)sc2C1	none (no result: tolC growth inh)
COc1ccccc1NC(=O)Cn1nnc(-c2ccccc2NC(=O)c2cccs2)n1	FAK blocker 21 | FAK inh confirm inactive
Cc1ccc2[nH]c(=O)c(CN(Cc3ccccc3)Cc3nnnn3C3CCCC3)cc2c1	none
CCOc1ccc2nc(NC(=O)C(NS(=O)(=O)c3cccs3)C(C)C)sc2c1 (centres undefined)	none
CCNc1nc(N)c(C(=O)c2ccc(Cl)s2)s1	PostGolgi ctrl 46, FAK blocker 19 | FAK inh confirm inactive
Cn1nc(C(F)(F)F)c(/C=N/OC(=O)c2ccccc2)c1SCc1ccc(Cl)cc1	none (no result: tolC growth inh, Candida biofilm)
COc1cc(OC)cc(-c2nnc(Nc3nc4c(F)cccc4s3)o2)c1	FAK blocker 36.0 | FAK inh confirm inactive
CCCCCCn1c(N2CCN(c3ccccc3)CC2)nc2c1c(=O)[nH]c(=O)n2C	none (no result: FAK blocker, Candida biofilm)
CSc1nc(SCC(=O)NC(c2ccccc2)c2ccccc2)c2c3c(sc2n1)CN(C)CC3	FAK blocker 24 (no result: tolC growth inh) | FAK inh confirm inactive
CCCCN(CC)c1nc(N)c(C#N)c(CC#N)c1C#N	none (no result: tolC growth inh)
COc1ccc(Cc2nc3ccc(S(=O)(=O)N4CCOCC4)cc3[nH]2)cc1	FAK blocker 95.5 (no result: tolC growth inh) | FAK inh confirm inactive
COc1ccc(Br)cc1CNc1ccc(O)cc1	FAK blocker 46.7 (no result: Candida biofilm) | FAK inh confirm inactive
Cc1ccc(C(=O)Nc2ccccc2NC(=O)c2ccc(C)o2)o1	none (no result: FAK blocker)
COc1ccc(CN(CCCN2CCOCC2)C(=O)Nc2ccccc2)cc1OC	none
CCOC(=O)c1cnn(-c2cc(C)nc3c(-c4ccccc4)cnn23)c1N	none
CCOC(=O)c1ccc(NC(=O)CSc2nc(NC(=O)c3ccccc3)c3c(C)c(C)oc3n2)cc1	FAK blocker 27 (no result: tolC growth inh) | FAK inh confirm inactive
COc1ccc(Cn2cnc3c(NS(C)(=O)=O)c(C)c(C)cc32)cc1	none (no result: tolC growth inh, Candida biofilm)
COCCN(Cc1ccccc1)P(=O)(O)c1ccccc1OCC(=O)O	FAK blocker 62.1 | FAK inh confirm 51.6
Cc1oc(-c2ccccc2F)nc1CS(=O)(=O)CC(=O)NCc1ccco1	FAK blocker 27 (no result: Pyk2 oligo antag) | FAK inh confirm inactive
O=C(c1ccc(S(=O)(=O)Nc2ccc(F)cc2)cc1)N1CCN(C(=O)c2ccco2)CC1	FAK blocker 27 (no result: tolC growth inh) | FAK inh confirm inactive
CCCS(=O)(=O)N1CCC(C(=O)NCCCN(CC)c2cccc(C)c2)CC1	none
N#Cc1cccc(NC(=O)c2ccccc2C(=O)O)c1	FAK blocker 21.6 | FAK inh confirm inactive
COc1ccc(OC)c(/C=N/NC(=O)c2cc[n+](Cc3ccccc3)cc2)c1	none (no result: PostGolgi ctrl, tolC growth inh, FAK blocker, PostGolgi yeast, Candida biofilm)
CCOC(=O)c1cnc2cc(Cl)c(OC)cc2c1NCC1CCCO1 (centres undefined)	FAK blocker 20.2 (no result: Candida biofilm) | FAK inh confirm inactive
COC(=O)c1c(C)oc2ccc(NS(=O)(=O)c3cccs3)cc12	FAK blocker 24 | FAK inh confirm inactive
COC(=O)c1cccc2c1-c1ccccc1/C2=N/O	PostGolgi ctrl 47, FAK blocker 50 | FAK inh confirm 28
c1ccc(-c2ccc(-n3ccnc3)cc2)cc1	none
Brc1ccc2ncnc(Nc3ccc(N4CCOCC4)cc3)c2c1	FAK blocker 20 | FAK inh confirm inactive
COc1cc2nc(SCC(N)=O)n(CCC3=CCCCC3)c(=O)c2cc1OC	none
COc1ccc(OCC(=O)NCc2cccnc2)cc1	none
Cn1c(SCc2ccon2)nc2ccccc2c1=O	FAK blocker 23 | FAK inh confirm inactive
COc1ccc(-n2nnnc2SCC(=O)Nc2nc3c(s2)CCCC3)cc1	FAK blocker 23.8 (no result: tolC growth inh) | FAK inh confirm inactive
O=C(COc1cccc2ccccc12)N1CCN(c2ccccn2)CC1	none
CCOC(=O)c1sc(C)c2c1NC1(CCCCCC1)NC2=O	FAK blocker 68 (no result: tolC growth inh) | FAK inh confirm inactive
Cc1nnc(NC(=O)CSc2ncnc3c2cnn3-c2ccccc2C)s1	FAK blocker 30 (no result: tolC growth inh, Candida biofilm) | FAK inh confirm inactive
COc1ccc(-n2cnnc2SCC(=O)Nc2cc(C(C)(C)C)nn2-c2ccccc2)cc1	FAK blocker 23.4 (no result: tolC growth inh) | FAK inh confirm inactive
COC(=O)c1ccc(N2C(=O)CC(Sc3n[nH]c(C)n3)C2=O)cc1 (centres undefined)	none
O=C(Cn1cnc2c(cnn2-c2ccccc2)c1=O)OCc1ccccc1	none
CCOC(=O)c1sc(NC(=O)CCSC)nc1C	none
O=C(c1cc(NC(=O)C23CC4CC(CC(C4)C2)C3)cc(NC(=O)C23CC4CC(CC(C4)C2)C3)c1)N1CCCCC1	none (no result: Pyk2 oligo antag, PostGolgi ctrl, tolC growth inh, PostGolgi yeast, Candida biofilm)
CCCCCn1c(CN2CCN(C(=O)c3ccco3)CC2)nc2c1c(=O)n(C)c(=O)n2C	none (no result: Pyk2 oligo antag, PostGolgi ctrl, FAK blocker, PostGolgi yeast)
CC(C)C(C(=O)O)N1C(=O)/C(=C/C=C/c2ccco2)SC1=S (centres undefined)	FAK blocker 88 (no result: tolC growth inh, Candida biofilm) | FAK inh confirm inactive
Cc1cc(/C=N/NC(=O)c2cccc([N+](=O)[O-])c2)c(C)n1-c1ccc(Cl)cc1Cl	FAK blocker 20, PostGolgi yeast 34 (no result: tolC growth inh, Candida biofilm) | FAK inh confirm inactive
CCOC(=O)c1ccc(NC2=CC(=O)C(=O)c3ccccc32)cc1	Pyk2 oligo antag -4.33, FAK blocker 35.7 (no result: tolC growth inh) | FAK inh confirm 34.7
